One data set relates to MDA231-LM2-4175. Kind of data set: Inhibition of cell migration in human MDA231-LM2-4175 cells incubated for 12 to 96 hrs by wound healing assay. The following applies: dose 0.3-3 µM, time 12-96 hrs. It is filed as functional, cell-based. A digest of the protocol:
(§1)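 Cells grown to 100% confluence, then scratched with a pipette tip. Treated with 0–3 μM until vehicle-treated cells had migrated into the scratch. Images taken by microscope after about 12–96 h. Triplicate experiments.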

For data set [1], the system named is MDA-MB-231. Kind of data set: Induction of apoptosis in human MDA-MB-231 cells assessed as early apoptotic cells at 3 uM after 48 hrs by Annexin-V-FITC/propidium iodide staining based flow cytometric analysis (reference value: 2.98%). It is filed as functional.
Data set [2] concerns MDA-MB-468. Kind of data set: Inhibition of cell migration in human MDA-MB-468 cells incubated for 12 to 96 hrs by wound healing assay. The data set is classed as functional, cell-based. To be noted: dose 0.3-3 µM, time 12-96 hrs. A digest of the protocol:
as §1

For data set [3], the system named is MDA-MB-231. Kind of data set: Induction of apoptosis in human MDA-MB-231 cells assessed as late apoptotic cells at 3 uM after 48 hrs by Annexin-V-FITC/propidium iodide staining based flow cytometric analysis (Rvb =3.05%). The data set is classed as functional.
The nature of data set [4]: Toxicity in NOD/SCID mouse xenografted with patient-derived breast cancer cells assessed as change in body weight at 5 to 15 mg/kg, ip administered once daily for 20 days. The following applies: in vivo, 480 h.
Data set [5] concerns MDA-MB-468. Kind of data set: Induction of apoptosis in human MDA-MB-468 cells assessed as late apoptotic cells at 3 uM after 48 hrs by Annexin-V-FITC/propidium iodide staining based flow cytometric analysis (reference value: 1.25%). It is filed as functional. In general terms: Flow cytometry measures light scatter and fluorescence of single cells or particles in a stream.
For data set [6], the target named is T1, Signal transducer and activator of transcription 3 (Homo sapiens, UniProt P40763). Kind of data set: Inhibition of STAT3 in human MDA231-LM2-4175 cells assessed as downregulation of c-Myc expression at 0.3 to 3 uM after 24 hrs by western blot analysis. It is filed as cell-based. To be noted: dose 0.3-3 µM. A digest of the protocol: (§2)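 TNBC cells given vehicle (0.1% DMSO) or graded compound levels for 24 h, lysed in RIPA with PMSF and phosphatase inhibitors. BCA-quantified lysate (20–50 µg) run on SDS-PAGE, transferred to PVDF, blocked in 5% BSA. Probed overnight at 4 °C for Bcl-xL, Mcl-1 and c-Myc, with β-actin. HRP secondary, ECL detection. Three independent experiments.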
T1 sequence (P40763 whole entry): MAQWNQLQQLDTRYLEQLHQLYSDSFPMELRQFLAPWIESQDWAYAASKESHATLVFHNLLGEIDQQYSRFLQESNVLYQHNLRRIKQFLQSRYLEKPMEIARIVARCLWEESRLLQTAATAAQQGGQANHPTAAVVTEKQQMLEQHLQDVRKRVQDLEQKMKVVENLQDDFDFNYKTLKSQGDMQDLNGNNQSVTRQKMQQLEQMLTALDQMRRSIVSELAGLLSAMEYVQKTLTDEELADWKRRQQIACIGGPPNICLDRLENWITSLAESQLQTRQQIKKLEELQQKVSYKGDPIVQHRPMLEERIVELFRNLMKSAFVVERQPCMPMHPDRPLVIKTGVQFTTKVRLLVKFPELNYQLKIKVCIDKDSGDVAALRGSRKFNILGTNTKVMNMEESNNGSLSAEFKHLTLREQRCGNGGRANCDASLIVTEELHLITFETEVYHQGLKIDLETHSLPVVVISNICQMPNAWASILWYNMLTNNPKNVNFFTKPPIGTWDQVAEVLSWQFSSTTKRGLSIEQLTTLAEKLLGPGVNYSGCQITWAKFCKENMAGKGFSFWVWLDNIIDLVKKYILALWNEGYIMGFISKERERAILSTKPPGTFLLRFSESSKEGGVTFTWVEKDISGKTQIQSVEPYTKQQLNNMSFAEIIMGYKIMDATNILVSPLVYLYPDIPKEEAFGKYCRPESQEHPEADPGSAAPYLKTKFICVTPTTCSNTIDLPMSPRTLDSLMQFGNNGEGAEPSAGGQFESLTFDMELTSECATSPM

Data set [7] has as its system MDA-MB-231. The data set is described as follows: Induction of apoptosis in human MDA-MB-231 cells assessed as necrotic cells at 3 uM after 48 hrs by Annexin-V-FITC/propidium iodide staining based flow cytometric analysis (Rvb =0.543%). It is filed as functional.
The next data set relates to H9c2. Kind of data set: Antiproliferative activity against rat H9C2 cells assessed as reduction in cell viability after 72 hrs by CCK8 assay. The data set is classed as cell-based. To be noted: H9c2, 72 h. In outline:
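Cells seeded at 1000–8000 per well were grown overnight, then exposed to 0.1–100 μM compound or 0.1% DMSO vehicle for 72 h. CCK-8 was added for 0.5–4 h at 37 °C and absorbance read at 480 nm. Viability = (OD compound − blank)/(OD vehicle − blank) × 100, with medium as blank. IC50 fitted from three independent experiments.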

For data set [8], the target named is T1, Signal transducer and activator of transcription 3. The data set is described as follows: Inhibition of HA-tagged STAT3 dimerization (unknown origin) expressed in HEK293T cells after 24 hrs by confocal microscopic analysis. The following applies: dose 1-3 µM. The data set is classed as cell-based. In outline: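 HEK-293T cells transfected with HA-STAT3 and Flag-STAT3. After 24 h, treated with vehicle (0.1% DMSO) or compound for 24 h, with IL-6 100 ng/mL added for 30 min. Fixed in paraformaldehyde, permeabilised with Triton X-100, stained with anti-HA and anti-Flag plus Alexa 488/555 secondaries and DAPI. Confocal imaging for colocalisation.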

Data set [9] is described as follows: Tmax in Sprague-Dawley rat at 10 mg/kg, po measured up to 24 hrs by LC-MS/MS analysis. The data set is classed as ADME, organism-based. The following applies: in vivo. In outline: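 Male SD rats dosed orally at 10 mg/kg in DMSO/0.5% HPMC (5/95, v/v). Blood drawn at 0.25, 0.5, 1, 2, 4, 8 and 24 h for plasma. Plasma analysed by LC-MS/MS on a UPLC BEH phenyl column with 0.1% formic acid water/acetonitrile.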

In data set [10] the test system is MDA-MB-468. Kind of data set: Inhibition of colony formation in human MDA-MB-468 cells at 0.3 uM after 10 to 15 days by crystal violet staining based assay. It is filed as functional, cell-based. The following applies: time 10-15 day. A digest of the protocol:
(§3)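 Cells seeded at 0.5×10^3–1×10^3 per well; compound added the next day. Medium and compound renewed every 2–3 days. After about 10–15 days, colonies fixed with 4% paraformaldehyde, stained with crystal violet, scanned and quantified by image analysis. Triplicate.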

In data set [11] the test system is MDA-MB-468. Kind of data set: Induction of apoptosis in human MDA-MB-468 cells assessed as early apoptotic cells at 1 uM after 48 hrs by Annexin-V-FITC/propidium iodide staining based flow cytometric analysis (reference value: 2.66%). The data set is classed as functional.
Data set [12] can be described thus: Toxicity in NOD/SCID mouse xenografted with patient-derived breast cancer cells assessed as morphological change in spleen at 5 to 15 mg/kg, […] once daily for 20 days by HE staining based assay. The following applies: in vivo, iv, 480 h, dose 5-15 mg/kg, time 20 day. The data set is classed as organism-based. A digest of the protocol:
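Female NOD-SCID mice implanted subcutaneously in the flank with about 2 mm³ TNBC PDX fragments. At about 100 mm³ tumour volume, randomised n=6/group: vehicle (PBS with 15% Cremophor EL), 5 or 15 mg/kg intraperitoneally daily. Killed at day 20; heart, liver, spleen, lung and kidney collected for morphological examination.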

Data set [13] has as its system MDA-MB-231. The data set is described as follows: Effect on total STAT5 level in human MDA-MB-231 cells at 0.3 to 3 uM after 3 hrs by Western blotting analysis. The data set is classed as functional, cell-based. To be noted: dose 0.3-3 µM. A digest of the protocol: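 Breast cancer cells were treated with vehicle (0.1% DMSO) or compound, then lysed in RIPA with PMSF and phosphatase inhibitors. 20–50 μg protein was run on 8 or 12% SDS-PAGE, blotted to PVDF, blocked in 5% BSA, probed with primary antibodies overnight at 4 °C, then HRP secondaries, with ECL detection.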
In general terms: Immunoblotting shows a protein as a band on a membrane.

The subject of another data set is HCC70. The data set is described as follows: Inhibition of colony formation in human HCC70 cells at 0.3 uM after 10 to 15 days by crystal violet staining based assay. The data set is classed as functional, cell-based. To be noted: time 10-15 day. A digest of the protocol: as §3
Data set [14] has as its target T1, Signal transducer and activator of transcription 3. The data set is described as follows: Inhibition of STAT3 in human HCC70 cells assessed as downregulation of Bcl-xL expression at 0.3 to 3 uM after 24 hrs by western blot analysis. The data set is classed as cell-based. The following applies: dose 0.3-3 µM. In outline: as §2
For data set [15] the target is unchanged. Kind of data set: Inhibition of STAT3 DNA binding in human MDA-MB-468 cells at 0.3 to 1 uM after 3 hrs by EMSA analysis. It is filed as cell-based. The following applies: dose 0.3-1 µM. A digest of the protocol:
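Cells exposed to vehicle or compound for 3 h. Nuclear extracts prepared and BCA-quantified. Nuclear protein (8–10 µg) incubated with biotinylated STAT3 or STAT5 probe, resolved on 6% native polyacrylamide gel, transferred to nylon membrane and detected with a gel-shift kit.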

The target is the same in data set [16]. Kind of data set: Inhibition of STAT3 in human MDA-MB-468 cells assessed as downregulation of c-Myc expression at 0.3 to 3 uM after 24 hrs by western blot analysis. The data set is classed as cell-based. To be noted: dose 0.3-3 µM. A digest of the protocol:
as §2

Another data set has as its system Breast cancer cell line. The data set is described as follows: Antitumor activity against patient-derived breast cancer cells xenografted in NOD/SCID mouse assessed as reduction in Bcl-xL expression at 5 to 15 mg/kg, iv administered once daily for 20 days by Western blotting analysis. It is filed as functional, organism-based. To be noted: Homo sapiens, dose 5-15 mg/kg, time 20.0 day.

For data set [17], the target named is T1, Signal transducer and activator of transcription 3. Kind of data set: Inhibition of STAT3 phosphorylation at Tyr705 residue in human MDA-MB-231 cells after 3 hrs by Western blotting analysis. The data set is classed as cell-based. The following applies: dose 0.3-3 µM.

As usually defined, the IC50 is the concentration that gives 50% inhibition. By Tmax is commonly meant the time at which the peak concentration occurs.

Calls of active or inactive are those of the source. The rule behind the calls is not given here.

On to `O=C(Cc1c(-c2ccccc2)nc2ccccn12)Nc1ccc2c(c1)S(=O)(=O)C=C2`, for which the inhibition result (with MDA231-LM2-4175; in the data set with MDA-MB-468 [2]; in [8]; in [17]) was “Dose-Dependent Effect” each time. The Activity in the data set with MDA-MB-231 [1] is recorded as 12.5%; in the data set on MDA-MB-231 [3], 11.5%; in data set [4], “Non-Toxic”; in the data set on MDA-MB-468 [5], 27.8%; with MDA-MB-231 [7], 2.09%; with MDA-MB-468 [11], 24%. In [12], the Activity result is “Non-Toxic”. The inhibition result (in data set [6]; in the data set with MDA-MB-468 [10]; with HCC70; in [14]; in data set [15]; in data set [16]) was “Active” each time. Further, the IC50 in the data set on H9c2 turned out to be 6.79 µM. For the same molecule, the time of peak concentration (Tmax) in data set [9] is 1.67 h. Also, the outcome in the data set with MDA-MB-231 [13] was inactive. Further, in the data set with Breast cancer cell line, the outcome was Active.

The values above are taken from ChEMBL document CHEMBL4825680, “Structure-based discovery of potent and selective small-molecule inhibitors targeting signal transducer and activator of transcription 3 (STAT3)” (Eur J Med Chem, 2021).
